Results as given in ChEMBL document CHEMBL1126262, “2-(Aminomethyl)chromans that inhibit iron-dependent lipid peroxidation and protect against central nervous system trauma and ischemia” (J Med Chem, 1992).
Several values for one entry are separate records, joined by “and”; a condition that tells them apart may be missing. Equal entries are not always repeated. Activity calls are given as the source filed them. The calls are words filed in the database; no cut-off is given here.

Experiments:
Mus musculus [1] = assay: Antagonistic activity against potassium cyanide induced cytotoxic hypoxia in male CF-1 mice at a dose of 10 mg/kg(p<0.05); assay type: organism-based; set-up: dose 10 mg/kg; conditions: in vivo
Mus musculus [2] = organism: Mus musculus; assay: Lowest effective dosage in Mouse Head Injury Assay.; assay type: functional
Outline: (§1)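 Unanesthetized male CF-1 mice (17-20 g), concussive head injury from 50-g weight dropped 18 cm (~900 g-cm). Vehicle (0.05 N HCl or 0.5% Tween 80) or drug, 0.001-30.0 mg/kg, iv bolus within 5 min postinjury (oral where indicated). Blind grip-string test at 1 h; groups of 20-25 mice, vehicle plus four dose groups; Duncan's multiple range test.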

Mus musculus [3] = assay: Tested in vivo for neuroprotectant activity against mouse head injury(MHI) model.; assay type: functional; outline: as §1
Mus musculus [4] = assay: Antagonistic activity against potassium cyanide induced cytotoxic hypoxia in male CF-1 mice at a dose of 20 mg/kg(p<0.05); assay type: organism-based; set-up: dose 20 mg/kg; conditions: in vivo
Rattus norvegicus = organism: Rattus norvegicus; assay: Tested in vitro for the inhibition of iron-dependent lipid peroxidation against rat brain homogenates, by malondialdehyde (MDA) formation assay; assay type: functional
Mus musculus [5] = assay: Tested in vivo for neuroprotectant activity against mouse head injury(MHI) model; IA = Inactive; assay type: functional, organism-based; outline: as §1
Mus musculus [6] = assay: Antagonistic activity against potassium cyanide induced cytotoxic hypoxia in male CF-1 mice at a dose of 10 mg/kg; assay type: organism-based; set-up: dose 10 mg/kg; conditions: in vivo
Mus musculus [7] = organism: Mus musculus; assay: Lowest effective dosage using in Mouse Head Injury Assay; assay type: functional; outline: as §1

Row | Compound | Lowest effective dose (Mus musculus [2]) | Grip score (Mus musculus [3]) | IC50 (Rattus norvegicus; Rattus norvegicus, Brain) | other results
1 | Cc1c(C)c2c(c(C)c1O)CCC(C)(CN1CCN(Cc3ccccc3)CC1)O2.Cl.Cl (centres undefined) | 0.01 mg/kg | 13 | 1000 nM | LD50 (Mus musculus [1]): 130%; LD50 (Mus musculus [4]): 181.4%
2 | Cc1c(C)c2c(c(C)c1O)CCC(C)(CN1CCN(c3cc(N4CCCC4)nc(N4CCCC4)n3)CC1)O2.Cl.Cl.O (centres undefined) | – | 13.7 and 14.7 | – | LD50 (Mus musculus [1]): 114%; LD50 (Mus musculus [4]): 134.2%; IC50 (Rattus norvegicus): 600 nM
3 | CCN(CC)c1ccc(N2CCN(CC3(C)CCc4c(C)c(O)c(C)c(C)c4O3)CC2)nc1N(CC)CC.Cl.O (centres undefined) | 0.01 mg/kg | 11.9 | 1000 nM | –
4 | Cc1c(C)c2c(c(C)c1O)CCC(C)(C(=O)NCc1cccnc1)O2 (centres undefined) | – | – | 47000 nM | –
5 | COc1ccccc1N1CCN(CC2(C)CCc3c(C)c(O)c(C)c(C)c3O2)CC1 (centres undefined) | – | – | 1000 nM | Grip score (Mus musculus [5]): inactive
6 | COc1ccc(CCNCC2(C)CCc3c(C)c(O)c(C)c(C)c3O2)cc1OC.Cl (centres undefined) | 0.01 mg/kg | 8.4 | 1000 nM | –
7 | Cc1c(C)c2c(c(C)c1O)CCC(C)(CN1CCN(c3cc(N4CCCC4)nc(N4CCCC4)n3)CC1)O2.Cl.Cl (stereo in doubt; 60) | 0.001 mg/kg | 11.5 | – | IC50 (Rattus norvegicus): 1100 nM
8 | Cc1c(C)c2c(c(C)c1O)CCC(C)(CNCCN(C)C)O2 (centres undefined) | – | – | 1700 nM | Grip score (Mus musculus [5]): inactive
9 | Cc1c(C)c2c(c(C)c1O)CCC(C)(C(=O)NCCCCc1ccccc1)O2 (centres undefined) | – | – | 700 nM | –
10 | Cc1c(C)c2c(c(C)c1O)CCC(C)(CN1CCCC1)O2 (centres undefined) | – | – | 1400 nM | –
11 | CCNc1cccnc1N1CCN(CC2(C)CCc3c(C)c(O)c(C)c(C)c3O2)CC1.Cl.O (centres undefined) | 0.01 mg/kg | 10.4 and 11.9 | 1000 nM | –
12 | Cc1c(C)c2c(c(C)c1O)CCC(C)(C(=O)O)O2 (centres undefined) [TROLOX] | – | – | 43000 nM | –
13 | COc1ccc(N2CCN(C(=O)C3(C)CCc4c(C)c(O)c(C)c(C)c4O3)CC2)cc1 (centres undefined) | – | – | 700 nM | –
14 | Cc1c(C)c2c(c(C)c1O)CCC(C)(C(=O)N1CCN(c3ccc(Cl)cc3)CC1)O2 (centres undefined) | – | – | 800 nM | –
15 | Cc1c(C)c2c(c(C)c1O)CCC(C)(CN1CCN(c3ccccn3)CC1)O2.Cl.O (centres undefined) | 0.01 mg/kg | 10.7 | 1000 nM | –
16 | Cc1c(C)c2c(c(C)c1O)CCC(C)(C(=O)NCCc1ccccc1)O2 (centres undefined) | – | – | 1300 nM | –
17 | Cc1c(C)c2c(c(C)c1O)CCC(C)(C(=O)N1CCCC1)O2 (centres undefined) | – | – | 10000 nM | –
18 | Cc1c(C)c2c(c(C)c1O)CCC(C)(CN1CCN(c3cc(N4CCCC4)nc(N4CCCC4)n3)CC1)O2.Cl.Cl (stereo in doubt; 59) | – | 14.4 | – | IC50 (Rattus norvegicus): 1500 nM
19 | Cc1c(C)c2c(c(C)c1O)CCC(C)(CN(C)CCc1ccccn1)O2 (centres undefined) | – | – | 177000 nM | –
20 | Cc1c(C)c2c(c(C)c1O)CCC(C)(CN1CCNCC1)O2 (centres undefined) | – | – | 1000 nM | –
21 | Cc1c(C)c2c(c(C)c1O)CCC(C)(CN1CCN(c3ccc(Cl)cc3)CC1)O2 (centres undefined) | – | – | 900 nM | –
22 | Cc1c(C)c2c(c(C)c1O)CCC(C)(C(=O)N1CCN(c3cc(N4CCCC4)nc(N4CCCC4)n3)CC1)O2 (centres undefined) | – | 17.5 | 500 nM | LD50 (Mus musculus [6]): 99.3%; Lowest effective dose (Mus musculus [7]): 0.01 mg/kg; LD50 (Mus musculus [4]): 115.2%
23 | Cc1c(C)c2c(c(C)c1O)CCC(C)(C(=O)NCCN(C)C)O2 (centres undefined) | – | – | 8700 nM | Grip score (Mus musculus [5]): inactive
24 | Cc1c(C)c2c(c(C)c1O)CCC(C)(CNc1ccncc1)O2 (centres undefined) | – | – | 16000 nM | –
25 | Cc1c(C)c2c(c(C)c1O)CCC(C)(C(=O)N1CCN(Cc3ccccc3)CC1)O2 (centres undefined) | – | – | 1000 nM | –
26 | Cc1c(C)c2c(c(C)c1O)CCC(C)(C(=O)N1CCNCC1)O2 (centres undefined) | – | – | 10000 nM | –
27 | CCN(CC)c1ccc(N2CCN(C(=O)C3(C)CCc4c(C)c(O)c(C)c(C)c4O3)CC2)nc1N(CC)CC (centres undefined) | – | – | 200 nM | Grip score (Mus musculus [5]): inactive

Row | Compound | Lowest effective dose (Mus musculus [2]) | Grip score (Mus musculus [3]) | IC50 (Rattus norvegicus; Rattus norvegicus, Brain) | other results
28 | Cc1c(C)c2c(c(C)c1O)CCC(C)(C(=O)Nc1ccncc1)O2 (centres undefined) | 0.01 mg/kg | 11.5 | 2300 nM | –
29 | Cc1c(C)c2c(c(C)c1O)CCC(C)(CNCCc1ccccn1)O2 (centres undefined) | – | – | 23000 nM | –
30 | COc1ccc(CNC(=O)C2(C)CCc3c(C)c(O)c(C)c(C)c3O2)cc1OC (centres undefined) | – | – | 5500 nM | –
31 | Cc1c(C)c2c(c(C)c1O)CCC(C)(CCN1CCN(c3cc(N4CCCC4)nc(N4CCCC4)n3)CC1)O2 (centres undefined) | – | – | 1300 nM | Grip score (Mus musculus [5]): inactive
32 | CC(=O)Oc1c(C)c(C)c2c(c1C)CCC(C)(C(=O)N1CCN(c3cc(N4CCCC4)nc(N4CCCC4)n3)CC1)O2 (centres undefined) | – | – | 17000 nM | –
33 | Cc1c(C)c2c(c(C)c1O)CCC(C)(C(=O)N1CCN(c3ccccn3)CC1)O2 (centres undefined) | 0.01 mg/kg | 8.2 | 1000 nM | –
34 | C[C@@H]1C[C@H]2[C@@H]3CCC4=CC(=O)C=C[C@]4(C)C3=CC[C@]2(C)[C@H]1C(=O)CN1CCN(c2cc(N3CCCC3)nc(N3CCCC3)n2)CC1 [TIRILAZAD] | 0.003 mg/kg | 14.5 | – | LD50 (Mus musculus [6]): 103.6%; LD50 (Mus musculus [4]): 128.4%
35 | Cc1c(C)c2c(c(C)c1O)CCC(C)(C(=O)Nc1ccccn1)O2 (centres undefined) | 0.01 mg/kg | 14.4 | 1800 nM | –
36 | Cc1c(C)c2c(c(C)c1O)CCC(C)(CNCCc1ccccc1)O2.O=C(O)C(=O)O (centres undefined) | 1 mg/kg | 8.7 | 900 nM | –
37 | COc1ccc(CNCC2(C)CCc3c(C)c(O)c(C)c(C)c3O2)cc1OC (centres undefined) | – | – | 11000 nM | –
38 | Cc1c(C)c2c(c(C)c1O)CCC(C)(C(=O)NCCc1ccccn1)O2 (centres undefined) | – | – | 11000 nM | –
39 | Cc1c(C)c2c(c(C)c1O)CCC(C)(CNCCCc1ccccc1)O2 (centres undefined) | – | – | 1000 nM | –
40 | CC(=O)Oc1c(C)c(C)c2c(c1C)CCC(C)(CN1CCN(c3cc(N4CCCC4)nc(N4CCCC4)n3)CC1)O2 (centres undefined) | 1 mg/kg | 9.2 | 1500 nM | –
41 | CCNc1cccnc1N1CCN(C(=O)C2(C)CCc3c(C)c(O)c(C)c(C)c3O2)CC1 (centres undefined) | – | – | 12000 nM | –
42 | COc1ccc(CCNC(=O)C2(C)CCc3c(C)c(O)c(C)c(C)c3O2)cc1OC (centres undefined) | – | – | 4100 nM | –
43 | Cc1c(C)c2c(c(C)c1O)CCC(C)(CN1CCN(c3ncccn3)CC1)O2 (centres undefined) | 0.01 mg/kg | 10.3 | 1000 nM | –
44 | Cc1c(C)c2c(c(C)c1O)CCC(C)(CNc1ccccn1)O2 (centres undefined) | 0.01 mg/kg | 12.3 | 200 nM | –
45 | Cc1c(C)c2c(c(C)c1O)CC[C@@](C)(CCC[C@H](C)CCC[C@H](C)CCCC(C)C)O2 [ALPHA-TOCOPHEROL] | – | – | 28000 nM | –
46 | C[C@H]1C[C@@H]2[C@H]([C@@H](O)C[C@@]3(C)[C@H]2CC[C@]3(O)C(=O)COC(=O)CCC(=O)[O-])[C@@]2(C)C=CC(=O)C=C12.[Na+] [METHYLPREDNISOLONE SODIUM SUCCINATE] | 15 mg/kg | 13.5 | – | –
47 | COc1ccc(N2CCN(CC3(C)CCc4c(C)c(O)c(C)c(C)c4O3)CC2)cc1 (centres undefined) | – | – | 200 nM | –
48 | COc1ccccc1N1CCN(C(=O)C2(C)CCc3c(C)c(O)c(C)c(C)c3O2)CC1 (centres undefined) | 0.01 mg/kg | 12.8 | 15000 nM | –
49 | Cc1c(C)c2c(c(C)c1O)CCC(C)(C(=O)NCCCc1ccccc1)O2 (centres undefined) | – | – | 1000 nM | –
50 | Cc1c(C)c2c(c(C)c1O)CCC(C)(C(=O)N(C)CCc1ccccn1)O2 (centres undefined) | – | – | 5400 nM | –
51 | Cc1c(C)c2c(c(C)c1O)CCC(C)(CNCc1cccnc1)O2 (centres undefined) | – | – | 48000 nM | –
52 | Cc1c(C)c2c(c(C)c1O)CCC(C)(CNCCCCc1ccccc1)O2 (centres undefined) | – | – | 800 nM | –
53 | Cc1c(C)c2c(c(C)c1O)CCC(C)(CC(=O)N1CCN(c3cc(N4CCCC4)nc(N4CCCC4)n3)CC1)O2 (centres undefined) | – | – | 1300 nM | Grip score (Mus musculus [5]): inactive
54 | Cc1c(C)c2c(c(C)c1O)CCC(C)(C(=O)N1CCN(c3ncccn3)CC1)O2 (centres undefined) | 1 mg/kg | 12 | 23000 nM | –
